Data taken from ChEMBL document CHEMBL3875229, “Potent Antifungal Synergy of Phthalazinone and Isoquinolones with Azoles Against Candida albicans” (ACS Med Chem Lett, 2017).

Experiments:
Candida albicans [1] = assay: microbe, parasite or virus in culture; conditions: HLY4123, 16 h
Candida albicans [2] = assay: Antifungal activity against Candida albicans HLY4123 after 16 hrs in presence of 0.05 ug/ml of fluconazole by ten fold serial dilution method; format: functional; conditions: HLY4123, 16 h
[3] = Antifungal activity against Candida albicans clinical isolate 45 after 16 hrs in presence of 0.5 ug/ml of isavuconazole by broth microdilution assay; format: functional
[4] = Antifungal activity against fluconazole-resistant Candida albicans clinical isolate 17 after 16 hrs in presence of 12 ug/ml fluconazole by broth microdilution assay; format: functional
[5] = Antifungal activity against fluconazole-resistant Candida albicans clinical isolate 26 after 16 hrs in presence of 32 ug/ml fluconazole by broth microdilution assay; format: functional
[6] = Antifungal activity against fluconazole-resistant Candida albicans clinical isolate 33 after 16 hrs in presence of 64 ug/ml fluconazole by broth microdilution assay; format: functional
[7] = Antifungal activity against fluconazole-resistant Candida albicans clinical isolate 36 after 16 hrs in presence of 64 ug/ml fluconazole by broth microdilution assay; format: functional
[8] = Antifungal activity against fluconazole-resistant Candida albicans clinical isolate 45 after 16 hrs in presence of 96 ug/ml fluconazole by broth microdilution assay; format: functional
Candida albicans [9] = assay: Antifungal activity against Candida albicans HLY4123 after 16 hrs in presence of 0.001 ug/ml of isavuconazole by ten fold serial dilution method; format: functional; conditions: HLY4123, 16 h
Candida albicans [10] = assay: Antifungal activity against Candida albicans HLY4123 at 0.015 nM to […] after 16 hrs in presence of […] of fluconazole by checkerboard assay; format: functional
Method in brief: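 Analogue and fluconazole were combined in a checkerboard format against C. albicans HLY4123. Fractional inhibitory concentration indices were calculated, with 0.5 taken as the upper limit for pharmacological synergy.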

[11] = Antifungal activity against Candida albicans clinical isolate 2 in presence of fluconazole; format: functional
Method in brief: (§1)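 Dose-dependent broth microdilution against fluconazole-resistant clinical isolates. Analogue concentration was varied while fluconazole was held fixed at each isolate's own MIC50, measured separately for fluconazole alone. EC50 is given as arithmetic mean ± SD of three independent experiments.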

[12] = Antifungal activity against Candida albicans clinical isolate 8 in presence of fluconazole; format: functional
Method in brief: as §1

## COc1cc(C#CCCCO)ccc1-n1cc(C(=O)NCC(=O)NCCC2=CCCCC2)c2ccccc2c1=O
Candida albicans [1]
  EC50: > 100000 nM

## COc1ccc(-n2cc(C(=O)NCC(=O)NCCC3=CCCCC3)c3ccccc3c2=O)c(OC)c1
Candida albicans [1]
  EC50: 33 nM

## Cc1c(Cl)ccc2c1NC(=O)[C@@]21[C@H]2C(=O)N(c3ccccc3)C(=O)[C@H]2[C@H]2CN(C(=O)OCc3ccccc3)CCN21
Candida albicans [1]
  EC50: 0.3 nM

## COc1cc(Br)ccc1-n1cc(C(=O)NCC(=O)NCCC2=CCCCC2)c2ccc(Br)cc2c1=O
Candida albicans [1]
  EC50: 3 nM

## COc1cc(Br)ccc1-n1nc(C(=O)NCC(=O)NCCC2=CCCCC2)c2ccccc2c1=O
Candida albicans [2]
  EC50: 7 nM
[3]
  EC50: 13 nM
[4]
  EC50: 39 nM
[5]
  EC50: 17 nM
[6]
  EC50: 72 nM
[7]
  EC50: 20 nM
[8]
  EC50: 65 nM
Candida albicans [9]
  EC50: 4 nM
Candida albicans [10]
  fractional inhibitory concentration index (FICI): <0.12
Candida albicans [1]
  EC50: 1 nM

## COc1cc(Br)ccc1-n1cc(C(=O)NCC(=O)NCCC2=CCCCC2)c2sccc2c1=O
Candida albicans [1]
  EC50: 230 nM

## COc1cc(Br)ccc1-n1cc(C(=O)NCC(=O)NCCC2=CCCCC2)c2ccc(C#CCCCO)cc2c1=O
Candida albicans [1]
  EC50: > 100000 nM

## COc1cc(Br)ccc1-n1cc(C(=O)NCCc2ccccc2)c2ccccc2c1=O
Candida albicans [1]
  EC50: 220 nM

## COc1cc(Br)ccc1-n1cc(C(=O)NCC(=O)NCCC2=CCCCC2)c2occc2c1=O
Candida albicans [1]
  EC50: > 10000 nM

## COc1cc(Br)ccc1-n1cc(C(=O)N[C@@H](CCCCNC(=O)OCc2ccccc2Cl)C(=O)NCCC2=CCCCC2)c2ccccc2c1=O
Candida albicans [1]
  EC50: 23 nM

## COc1cc(Br)ccc1-n1cc(C(=O)NCC(=O)NCCc2ccccc2)c2ccccc2c1=O
Candida albicans [1]
  EC50: 20 nM

## COc1cc(C)ccc1-n1cc(C(=O)NCC(=O)NCCC2=CCCCC2)c2ccccc2c1=O
Candida albicans [1]
  EC50: 65 nM

## COc1cc(Br)ccc1-n1cc(C(=O)NCC(=O)NCCC2=CCCCC2)c2ccccc2c1=O
Candida albicans [2]
  EC50: 24 nM
[3]
  EC50: 110 nM
[4]
  EC50: 74 nM
[5]
  EC50: 11 nM
[6]
  EC50: 371 nM
[7]
  EC50: 32 nM
[8]
  EC50: 170 nM
Candida albicans [9]
  EC50: 6 nM
Candida albicans [10]
  fractional inhibitory concentration index (FICI): <0.17
Candida albicans [1]
  EC50: 3 nM

## COc1ccc(-n2nc(C(=O)NCC(=O)NCCC3=CCCCC3)c3ccccc3c2=O)c(OC)c1
[11]
  EC50: 470 nM
Candida albicans [2]
  EC50: 49 nM
[12]
  EC50: 220 nM
Candida albicans [1]
  EC50: 15 nM
